Activity calls are given as the source filed them. The calls are words filed in the database; no cut-off is given here.
Assays:
[1] = Selectivity ratio of IC50 for human fibroblasts to IC50 for human melanoma cells; type: ADME; conditions: human fibroblasts and human melanoma cells, read-out: Ratio IC50
[2] = Antiproliferative activity against mouse B16-F1 cells after 48 hrs by SRB assay; type: functional, cell-based; conditions: B16-F1, 48 h
In short: (§1)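 Melanoma lines and control fibroblasts grown at 37 °C, 5% CO2, then exposed to a wide concentration range for 48 h in round-bottom 96-well plates. Fixed with 10% TCA, stained with SRB, protein read at 560 nm. IC50 (50% growth inhibition versus untreated) obtained by nonlinear regression.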

A-375 [3] = assay: Antiproliferative activity against human A375 cells after 48 hrs by SRB assay; type: functional, cell-based; conditions: A-375, 48 h; in short: as §1
LNCaP [4] = assay: Antiproliferative activity against human LNCAP cells after 96 hrs by SRB assay; type: functional, cell-based
In short: (§2)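 Prostate lines in RPMI1640/10% FBS; RH7777 in DMEM/10% FBS. Cells TCA-fixed, stained with 0.4% SRB, absorbance read at 540 nm. IC50 from nonlinear regression of % survival against concentration.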

PC-3 = assay: Antiproliferative activity against human PC3 cells after 96 hrs by SRB assay; type: functional, cell-based; conditions: PC-3, 96 h
[5] = Antiproliferative activity against human WM164 cells after 48 hrs by SRB assay; type: functional, cell-based; conditions: WM164, 48 h; in short: as §1
DU-145 = assay: Antiproliferative activity against human DU145 cells after 96 hrs by SRB assay; type: functional, cell-based; conditions: DU-145, 96 h; in short: as §2
RH7777 [6] = assay: Selectivity ratio of IC50 for rat RH7777 cells to IC50 for human prostate cancer cells
In short: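 Ratio of RH7777 IC50 to the mean IC50 over four prostate lines (DU 145, PC-3, LNCaP, PPC-1). Prostate lines grown in RPMI1640/10% FBS and RH7777 in DMEM/10% FBS. Read by SRB (0.4%) at 540 nm; IC50 by nonlinear regression.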

[7] = Cytotoxicity against human fibroblasts after 48 hrs by SRB assay; type: cell-based; conditions: Fibroblast; in short: as §1
RH7777 [8] = assay: Cytotoxicity against rat RH7777 cells after 96 hrs by SRB assay; type: cell-based; conditions: RH7777, 96 h; in short: as §2
PPC-1 = assay: Antiproliferative activity against human PPC1 cells after 96 hrs by SRB assay; type: functional, cell-based; conditions: PPC-1, 96 h; in short: as §2
A-375 [9] = assay: Inhibition of human A375 cells colony formation at 20 uM after 7 days by colony-formation assay; type: functional
[10] = biological target: T1, Lysophosphatidic acid receptor 3 (Homo sapiens) (UniProt Q9UBY5); assay: Antagonist activity at LPA3 expressed in human chem1 cells assessed as effect on intracellular calcium mobilization by FLIPR assay; type: functional, cell-based
T1 sequence (whole entry): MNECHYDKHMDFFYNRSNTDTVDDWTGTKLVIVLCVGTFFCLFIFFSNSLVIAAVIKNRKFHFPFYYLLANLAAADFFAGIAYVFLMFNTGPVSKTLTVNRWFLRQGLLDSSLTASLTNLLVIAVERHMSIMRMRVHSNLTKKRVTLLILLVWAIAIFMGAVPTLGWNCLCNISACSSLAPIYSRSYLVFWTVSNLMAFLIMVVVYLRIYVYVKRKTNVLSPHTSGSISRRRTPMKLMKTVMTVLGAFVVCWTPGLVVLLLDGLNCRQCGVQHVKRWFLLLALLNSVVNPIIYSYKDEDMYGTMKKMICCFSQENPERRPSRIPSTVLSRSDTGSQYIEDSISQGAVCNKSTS
In short: (§3)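 LPA1-, LPA3- or LPA5-transfected Chem-1 cells, Fluo-4 NW loaded, preincubated 10 min at 25 °C with compound. Dilution series was eight-point, fourfold, top final concentration 10 μM. […] FLIPR Ca2+ signal read for 180 s, percentage inhibition calculated; 50% inhibition was taken as antagonism.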

A-375 [11] = assay: Inhibition of human A375 cells colony formation at 100 uM after 7 days by colony-formation assay; type: functional, cell-based
[12] = biological target: T2, Lysophosphatidic acid receptor 1 (Homo sapiens, UniProt Q92633); assay: Agonist activity at LPA1 expressed in human chem1 cells assessed as intracellular calcium mobilization by FLIPR assay; type: functional, cell-based
T2 sequence (Q92633 whole entry): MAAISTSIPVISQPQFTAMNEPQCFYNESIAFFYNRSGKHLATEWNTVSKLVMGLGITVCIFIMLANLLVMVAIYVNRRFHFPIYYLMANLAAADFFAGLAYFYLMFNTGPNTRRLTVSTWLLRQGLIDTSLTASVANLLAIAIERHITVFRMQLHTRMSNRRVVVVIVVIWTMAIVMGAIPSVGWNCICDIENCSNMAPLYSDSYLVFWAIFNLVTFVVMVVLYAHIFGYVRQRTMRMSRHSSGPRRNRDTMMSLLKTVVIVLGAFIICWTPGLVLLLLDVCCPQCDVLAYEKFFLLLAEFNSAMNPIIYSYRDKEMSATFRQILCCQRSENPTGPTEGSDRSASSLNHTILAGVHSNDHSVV
In short: (§4)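 Chem-1 cells stably transfected with LPA1, LPA3 or LPA5, kept in DMEM/10% FBS; Fluo-4 NW loaded. Compound added as an eight-point fourfold serial dilution (top 10 μM), then incubated 10 min at 25 °C. Ca2+ flux read for 180 s on FLIPR, expressed as percentage activation.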

[13] = biological target: T2, Lysophosphatidic acid receptor 1; assay: Antagonist activity at LPA1 expressed in human chem1 cells assessed as effect on intracellular calcium mobilization by FLIPR assay; type: functional, cell-based; in short: as §3
LNCaP [14] = assay: Cell cycle arrest in human LNCAP cells by assessed as increase in accumulation at subG1 phase […] by flow cytometry; type: functional, cell-based
[15] = biological target: Lysophosphatidic acid receptor 5 (Homo sapiens) (UniProt Q9H1C0); assay: Antagonist activity at LPA5 expressed in human chem1 cells assessed as effect on intracellular calcium mobilization by FLIPR assay; type: functional, cell-based; in short: as §3
Lysophosphatidic acid receptor 5 (Homo sapiens), sequence (Q9H1C0 whole entry): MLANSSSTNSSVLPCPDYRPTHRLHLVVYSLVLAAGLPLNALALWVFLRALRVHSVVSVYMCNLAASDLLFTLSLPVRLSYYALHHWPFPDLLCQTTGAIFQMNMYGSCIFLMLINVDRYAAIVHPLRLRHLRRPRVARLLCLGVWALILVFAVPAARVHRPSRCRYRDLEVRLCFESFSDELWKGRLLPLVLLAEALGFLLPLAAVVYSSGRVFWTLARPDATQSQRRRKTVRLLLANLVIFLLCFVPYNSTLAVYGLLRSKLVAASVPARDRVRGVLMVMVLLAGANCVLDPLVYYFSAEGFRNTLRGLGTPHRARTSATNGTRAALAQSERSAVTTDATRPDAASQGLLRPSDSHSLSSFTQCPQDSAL

A-375 [16] = assay: Cell cycle arrest in human A375 cells by assessed as increase in accumulation at subG1 phase […] by flow cytometry; type: functional, cell-based
[17] = biological target: T1, Lysophosphatidic acid receptor 3 (Homo sapiens); assay: Agonist activity at LPA3 expressed in human chem1 cells assessed as intracellular calcium mobilization by FLIPR assay; type: functional, cell-based; in short: as §4
[18] = biological target: Lysophosphatidic acid receptor 5 (Homo sapiens) (UniProt Q9H1C0); assay: Agonist activity at LPA5 expressed in human chem1 cells assessed as intracellular calcium mobilization by FLIPR assay; type: functional, cell-based; in short: as §4
A-375 [19] = assay: Inhibition of human A375 cells colony formation at 2 uM after 7 days by colony-formation assay; type: functional, cell-based

Row | IC50 (A-375 [3]) | IC50 (LNCaP [4]) | IC50 (PC-3) | IC50 (DU-145) | Structure (SMILES) | selectivity ratio [1] | IC50 [2] | IC50 [5] | Ratio IC50 (RH7777 [6]) | IC50 [7] | IC50 (RH7777 [8]) | IC50 (PPC-1) | further results
1 | 6900 nM | 2400 nM | 4100 nM | 5500 nM | CCCCCCCCCCCCCCCCCCNC(=O)[C@@H]1CSC(c2ccc(OC)c(OC)c2)N1 (mixture of isomers) | 2.5 | 14300 nM | 2700 nM | 3.7 | 20300 nM | 11800 nM | 900 nM | 
2 | 1800 nM | 500 nM | 1000 nM | 1100 nM | CCCCCCCCCCCCCCCCNC(=O)[C@@H]1CSC(c2cccc(OC)c2)N1 (mixture of isomers) | 1.3 | 3000 nM | 1200 nM | 5.1 | 2500 nM | 3600 nM | 200 nM | 
3 | 6200 nM | 3500 nM | 7600 nM | 5000 nM | CC(=O)Nc1ccc(C2N[C@H](C(=O)Nc3ccc(-c4ccccc4)cc3)CS2)cc1 (mixture of isomers) | 6.3 | 5700 nM | 4100 nM | 2 | 33400 nM | 9500 nM | 2900 nM | 
4 | 1500 nM | 1400 nM | 1600 nM | 2300 nM | CCCCCCCCCCCCCCCCNC(=O)[C@@H]1CSC(c2cccc(NC(C)=O)c2)N1 (mixture of isomers) | 3.9 | 2200 nM | 1100 nM | 3.4 | 6300 nM | 4900 nM | 500 nM | 
5 | 3100 nM | 1700 nM | 800 nM | 900 nM | CC(=O)Nc1ccc(C2N[C@H](C(=O)Nc3ccc4cc5ccccc5cc4c3)CS2)cc1 (mixture of isomers) | 4 | 5600 nM | 1400 nM | 2.5 | 13500 nM | 2600 nM | 700 nM | 
6 | 1800 nM | 600 nM | 1200 nM | 900 nM | CCCCCCCCC/C=C/CCCCCCCNC(=O)[C@@H]1CSC(c2cc(OC)c(OC)c(OC)c2)N1 (mixture of isomers) | 2 | 3200 nM | 1100 nM | 9.1 | 4000 nM | 6800 nM | 300 nM | 
7 | 1600 nM | 1300 nM | 2600 nM | 2000 nM | CCCCCCCCC/C=C\CCCCCCCNC(=O)[C@@H]1CSC(c2ccc(OC)c(OC)c2)N1 (mixture of isomers) | 9 | 3300 nM | 1200 nM | 6.2 | 18300 nM | 10000 nM | 600 nM | 
8 | 1900 nM | 1800 nM | 2500 nM | 2400 nM | CCCCCC/C=C\CCCCCCCCNC(=O)[C@@H]1CSC(c2ccc(NC(C)=O)cc2)N1 (mixture of isomers) | 7 | 2100 nM | 2000 nM | 3.9 | 14000 nM | 7600 nM | 1100 nM | 
9 | 1400 nM |  |  |  | CCCCCCCCCCCCCCCCNC(=O)[C@@H]1CSC(c2cc(OC)c(OC)c(OC)c2)N1 (mixture of isomers) | 2 | 1600 nM | 700 nM |  | 2400 nM |  |  | Activity (A-375 [9]): Active; Activity [10]: inactive; Activity (A-375 [11]): Active; Activity [12]: inactive; Activity [13]: inactive; Activity (LNCaP [14]): Dose-dependent effect; Activity [15]: inactive; Activity (A-375 [16]): Dose-dependent effect; Activity [17]: inactive; Activity [18]: inactive; Activity (A-375 [19]): Active
10 | 13000 nM | 3900 nM | 3400 nM | 3100 nM | CCCCCCCCCCCCCCCCNC[C@@H]1CSC(c2ccccc2)N1 (mixture of isomers) | 8 | 4700 nM | 4900 nM | 1.9 | 60000 nM | 6200 nM | 2500 nM | 
11 |  |  |  |  | CCCCCCCC/C=C\CCCCCCCC(=O)OC[C@@H](O)COP(=O)(O)O [LYSOPHOSPHATIDIC ACID] |  |  |  |  |  |  |  | EC50 [12]: 31 nM
12 |  |  |  |  | Cc1noc(-c2ccc(CSCCC(=O)O)cc2)c1NC(=O)OC(C)c1ccccc1Cl (centres undefined) |  |  |  |  |  |  |  | Activity [12]: inactive; IC50 [13]: 46 nM; Activity [17]: inactive; Activity [18]: inactive
13 | 3000 nM | 3600 nM | 7400 nM | 6500 nM | CCCCCCCCCCCCCCCCNC(=O)[C@@H]1CSC(c2ccccc2OC)N1 (mixture of isomers) | 2.2 | 4300 nM | 2400 nM | 3.6 | 7200 nM | 17200 nM | 1700 nM | 
14 | 1400 nM | 800 nM | 2000 nM | 1500 nM | CCCCCCCCC/C=C/CCCCCCCNC(=O)[C@@H]1CSC(c2ccc(OC)c(OC)c2)N1 (mixture of isomers) | 8.6 | 3200 nM | 1100 nM | 8.2 | 16300 nM | 9400 nM | 300 nM | 
15 | 12600 nM | 10600 nM | 9000 nM | 14900 nM | CCCCCCCCCCCCCCCCNC(=O)[C@@H]1CSC(c2ccc(NC(C)=O)cc2)N1C(C)=O (mixture of isomers) | 3.6 | 15000 nM | 20400 nM | 1.3 | 57700 nM | 13000 nM | 6800 nM | 
16 | 4900 nM | 1600 nM | 2400 nM | 1800 nM | CCCCCCCCC/C=C\CCCCCCCNC(=O)[C@@H]1CSC(c2ccccc2)N1 (mixture of isomers) | 2.6 | 6000 nM | 2400 nM | 4.9 | 11600 nM | 8300 nM | 1000 nM | 
